Results: ChEMBL document CHEMBL4513216, “Probing the Open Global Health Chemical Diversity Library for Multistage-Active Starting Points for Next-Generation Antimalarials” (ACS Infect Dis, 2020)

Tests used:
[1] = (§1) Toxicity liver stage against HepG2, at 10uM; assay type: cell-based; design: test concentration 10 uM, cell line HepG2-A16-CD81EGFP; conditions: human, HepG2-A16-CD81EGFP cells; read-out: INHIBITION
Outline: (§2)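 Uninfected HepG2-A16-CD81EGFP cells, 3 × 10^3 per well, 1536-well, plated on prespotted compound at 10 μM final, parasite-free screening media added to match infected plates; puromycin 10 μM positive, DMSO 0.5% negative; run in parallel with 48 h PbLuc assay at 37 °C, 5% CO2; viability by CellTiter-Glo luminescence, normalized to controls.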

[2] = system: HepG2; assay: as §1; assay type: cell-based; design: test concentration 10 uM, cell line HepG2-A16-CD81EGFP; conditions: human, hepg2, 10 µM; 10 µM; outline: as §2

Row | Compound | cytotoxicity at 10 µM [1] [%] | INHIBITION [2] [%]
1 | CC(=O)c1ccc(OCC(=O)c2cccn2C)cc1 | 27.6 | –
2 | COc1ccc(C(=O)Nc2cccc(SC)c2)c(OC)n1 | 13.2 | –
3 | O=C(NCCc1nccs1)c1n[nH]c2c1CCC2 | 3.89 | –
4 | CSc1ccccc1NC(=O)c1ccc(N2CCOCC2)nn1 | 0.951 | –
5 | Cn1cccc1C(O)CNC(=O)c1ccc(C(F)(F)F)cc1 (stereo not given) | 2.9 | –
6 | CC1CCc2nc(O)c(C(=O)NCc3ccccc3F)cc2C1 (stereo not given) | 4.47 | –
7 | Cc1ccccc1-n1ccc2nc(N3CCCC3)ncc2c1=O | -5.1 | –
8 | CCc1c(C)nn2c(O)cc(C3CCN(C(=O)c4ccccn4)C3)nc12 (stereo not given) | 6.7 | 4.85
9 | N#Cc1cnn(C(=O)CCCOc2ccccc2Cl)c1N | -1.34 | –
10 | Cc1cccc(NC(=O)NC2CCC3(C2)OCCO3)c1Cl (stereo not given) | 10.6 | –
11 | O=C(c1cnc(-c2ccccc2)s1)N1CCOC2(CCCC2)C1 | -1.52 | –
12 | CCn1cnnc1CNS(=O)(=O)N1CCCC1c1ccco1 (stereo not given) | -141 | –
13 | CC(O)CN1CCN(Cc2coc(-c3cccc(Cl)c3)n2)CC1 (stereo not given) | -4.73 | –
14 | Cc1cc(C(=O)N2CCNC(=O)C2)c(C)n1Cc1ccccn1 | -2.33 | –
15 | NC(=O)C(NC1CCN(CC2CCCCC2)CC1)c1ccccc1 (stereo not given) | -4.57 | –
16 | CS(=O)(=O)CCC(=O)Nc1ccsc1 | -3.39 | –
17 | COc1ccc(F)cc1CN1CCN(Cc2nccn2C)C(C)C1 (stereo not given) | 2.01 | –
18 | N#CCCN(Cc1ccco1)C(=O)CCCc1ccccc1 | 73.1 | –
19 | CC1(C)COCCN1C(=O)Cc1cc(Cl)c2c(c1)OCCO2 | 1.54 | –
20 | CC1CCCCN1Cc1nc(C2CC2)no1 (stereo not given) | 4.48 | –
21 | CN(Cc1ccccc1OC(F)(F)F)C(=O)C1CCCN(C(N)=O)C1 (stereo not given) | 7.59 | –
22 | COCCN(C)C(=O)Nc1ccc(C(=O)NCCC(=O)OC)cc1 | 7.2 | –
23 | Cc1cnc(CNC(=O)NCCOc2ncccc2Cl)s1 | 8.35 | –
24 | Cc1cnc(CCNC(=O)NCCOc2ncccc2Cl)s1 | 9.18 | –
25 | Cc1cnc(NC(=O)NCCOc2ncccc2Cl)s1 | 6.62 | –
26 | CCN(CC(F)(F)F)C(=O)C1CCCN(Cc2cscn2)C1 (stereo not given) | -8.64 | –
27 | Oc1ccc2oc3c(c2c1CN1CCOCC1)CCCC3 | -0.499 | –

Row | Compound | cytotoxicity at 10 µM [1] [%] | INHIBITION [2] [%]
28 | COc1ccc(C)cc1CNC(=O)C1=NN(c2ccccc2)C(=O)CN1 | 12.8 | –
29 | O=C(c1ccn(-c2cccc(F)c2)n1)N1CCN(CCO)CC1 | -4.67 | –
30 | CCc1noc(CNc2c(F)cccc2-n2cccn2)n1 | -5.14 | –
31 | O=C1CN(Cc2nnc(-c3ccc(Cl)cc3)o2)CCN1 | -0.238 | –
32 | CC(Cn1cccn1)NC(=O)Nc1ccc(N2CCCCC2)nc1 (stereo not given) | -4.39 | –
33 | Cc1ccc(NC(=O)NC(C)Cn2cccn2)cc1 (stereo not given) | -0.577 | –
34 | CSC(C)(C)CNC(=O)Nc1cccc(-c2nccn2C)c1 | -3.13 | –
35 | Cc1ccc(C(=O)Nc2ccc(N(C)C)nc2)n1C | -9.38 | –
36 | CN(C)C(=O)c1cnc(-c2ccc3c(c2)OCO3)s1 | 5.29 | –
37 | O=c1oc(-c2ccc(F)cc2)nn1CCS(=O)(=O)c1ccccc1 | -0.924 | –
38 | COc1ccccc1OCC(=O)NCc1ncc(C)c(OC)c1C | -6.63 | –
39 | COc1c(C)cnc(CNC(=O)CCOCc2ccccc2)c1C | -4.31 | –
40 | CNC(=O)c1ccc(CNC(=O)c2cc(C(C)C)n(C)n2)cc1 | -9.71 | –
41 | COc1ccc2c(OCC(=O)NCC(F)(F)F)ccnc2c1 | -3.88 | –
42 | O=C(Nc1ccccc1)c1ccc(NCc2nccs2)nn1 | 5.62 | –
43 | Cc1nc(-c2cccc(C(=O)N(C)C)c2)cs1 | 1.77 | –
44 | Clc1ccc(CNc2ccc(Cl)cn2)cc1 | 6.96 | –
45 | Cc1ccsc1CNC(=O)CSc1nnc[nH]1 | -0.655 | –
46 | CCn1ccc2cc(NC(=O)CC3CCCO3)ccc21 (stereo not given) | 2.5 | –
47 | CNc1ncc(CN(C)C(=O)[C@@]23CNC[C@@H]2CN(C(=O)C2CC2)C3)cn1 | 4.67 | –
48 | CC(NS(C)(=O)=O)C(=O)N(C)Cc1csc(-c2ccccc2)n1 (stereo not given) | 2.5 | –
49 | Cc1nc(C)n(CCCNC(=O)C(C)n2ccnc2C(C)C)n1 (stereo not given) | -4.97 | –
50 | CCc1ccc(CN2CCC(=O)N(CC3CC3)C(C(C)C)C2)nc1 (stereo not given) | 2.08 | –
51 | CCOC(=O)N1CCN(C(=O)Cn2ccc3ncccc3c2=O)CC1 | -4.99 | –
52 | CCc1nnc(N2C[C@@H](CN(C)CCO)[C@@H](CO)C2)s1 | -5.61 | –
53 | FC(F)(F)C1CN(c2nc(-c3ccccc3)no2)CCO1 (stereo not given) | -1.52 | –
54 | COc1ccc(-n2ccnc2-c2cnc(C(C)C)nc2)cc1C(=O)O | -2.42 | –

Row | Compound | cytotoxicity at 10 µM [1] [%] | INHIBITION [2] [%]
55 | CC(C)C1CN(Cc2cnc(N(C)C)nc2)CCCN1CC1CC1 (stereo not given) | -6 | –
56 | CN(C)c1ccc(-c2cccc(-c3ccn(CCCO)n3)c2)nn1 | -3.06 | –
57 | CC(C)N1CCN(CCn2cnc3c(F)cccc3c2=O)CC1 | 1.64 | –
58 | O=C(CCn1ccc2ncccc2c1=O)N1CCCC1 | -1.93 | –
59 | Cc1ccc(C)c(S(=O)(=O)N2CCN(C)C3(CCC(=O)N(C)CC3)C2)c1 (stereo not given) | 7.01 | –
60 | CO[C@H]1C[C@@H](O)C12CCN(C(=O)c1cccc(CCC(C)(C)O)c1)CC2 | 2.74 | –
61 | Cn1cc(C(=O)N2CCCCC2CCc2ccc(O)cc2)cn1 (stereo not given) | -2.3 | –
62 | CC(C)c1noc(-c2ccc(NCC3CCCOC3)nc2)n1 (stereo not given) | -2.26 | –
63 | COc1cc(-c2nc3c([nH]2)CCCNC3=O)ccc1OC(C)C | 13.3 | –
64 | COc1ccccc1Oc1ncccc1CNC(=O)[C@@H](N)[C@@H](C)O | -6.29 | –
65 | CCCc1cnc(C)nc1N1CCC2(CC1)CNC(=O)O2 | 44.6 | –
66 | O=C(Nc1ccc(F)cc1)C1CNCCN1C(=O)CC1CCCCC1 (stereo not given) | 7.01 | –
67 | COc1ccccc1[C@@H]1CN(Cc2nccn2C)C[C@H]1C(=O)O | -4.83 | –
68 | CCN1CCc2[nH]cnc2C12CCN(c1ccc(Cl)c(C(=O)O)n1)CC2 | 2.74 | –
69 | CN(Cc1ccco1)c1ccc(-c2nccn2C)nn1 | -0.447 | –
70 | CC(C)NC(=O)N(C)C(c1cccc(F)c1)c1ccccn1 (stereo not given) | 4.86 | –
71 | Cc1nnc(NC(=O)NCc2ccc(F)cc2)s1 | -26 | –
72 | CN(C)C(=O)c1cccc(CN2CCN(CCO)CC2)c1 | -28.6 | –
73 | O=C(Nc1cccnc1)C1=NN(c2ccccc2)C(=O)CN1 | -7.12 | –
74 | O=C(NCCc1ccccc1F)NCC(O)c1cccc(F)c1 (stereo not given) | -6.23 | –
75 | Cc1cc(N2CCC(C(=O)N(C)C)CC2)nc(-c2ccncc2)n1 | -17.1 | –
76 | Cc1nc(CN2CCN(C(=O)c3sccc3C)CC2)cs1 | 0.96 | –
77 | CN(C)S(=O)(=O)N1C[C@H]2CCC[C@@]2(COCc2cccnc2)C1 | 9.19 | –
78 | CN1C[C@H]2CC[C@@H](C1)N(Cc1ccccc1OCCN1CCOCC1)C2 | -3 | –
79 | Cc1ccc(SCCCNC(=O)c2cn(C3CCC(N)CC3)nn2)cc1 (stereo not given) | -8.33 | –
